34 compounds from ChEMBL document CHEMBL4765459, “Synthesis and bioactivity of phenyl substituted furan and oxazole carboxylic acid derivatives as potential PDE4 inhibitors” (Eur J Med Chem, 2020) can be followed below.

Experiment [1] concerns the target T1, 3',5'-cyclic-AMP phosphodiesterase 4B (Homo sapiens, UniProt Q07343). Description: Inhibition of PDE4B in human PBMC assessed as reduction in LPS-induced TNFalpha release preincubated for 30 mins followed by LPS stimulation and measured after 18 hrs by TR-FRET assay. In short, it runs like this:
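Human PBMCs from buffy coats, blood first diluted 1:1 with saline, isolated on Lymphoprep. Compound pre-incubation 30 min, then LPS stimulation for 18 h. IC50 reported.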
On the technique in general: Time-resolved FRET reads energy transfer from a long-lived donor to a nearby acceptor.

Experiment [2] has as its target T1, 3',5'-cyclic-AMP phosphodiesterase 4B. Description: Inhibition of human U-937 cells derived PDE4B using [3H] cAMP as substrate measured after 30 mins. A digest of the protocol:
(§1)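 Enzyme from human monocyte-derived U937 cells, stored at −20 °C and diluted in triple-distilled water containing BSA. Substrate was [3H]cAMP (300,000 dpm/assay) in 100 mmol/L Tris-HCl pH 8.0 with 5 mmol/L EGTA. Compound added in DMSO. Incubation 30 min at 30 °C. Duplicates run at several compound concentrations.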

Experiment [3] has as its target 3',5'-cyclic-AMP phosphodiesterase 4D (Homo sapiens, UniProt Q08499). Description: Inhibition of human U-937 cells derived PDE4D using [3H] cAMP as substrate measured after 30 mins. A digest of the protocol:
as §1

For another experiment, the species on record is Homo sapiens. The experiment is described as follows: Selectivity ratio of IC50 for inhibition of human U937 cells derived PDE4D to inhibition of human U937 cells derived PDE4B.
In another experiment the test system is Mus musculus. The experiment is described as follows: Antiinflammatory activity in LPS induced Swiss albino mouse model of sepsis assessed as inhibition of TNFalpha production at 10 mg/kg, po preincubated for 30 mins followed by LPS stimulation and measured after 90 mins by ELISA relative to control. The class given is functional. To be noted: 2 h, time 120 min. A digest of the protocol:
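Female Swiss albino mice, weight-matched, n = 6 per group, fasted 20 h with water available. Oral dosing in 0.5% Tween 80 / 0.25% sodium carboxymethylcellulose, with vehicle-only controls. 500 µg E. coli LPS (B4) in phosphate buffer given i.p. 30 min later. Retro-orbital bleed 90 min after LPS. Serum spun 4000 rpm for 20 min, held at 4 °C overnight, then TNF-α measured by mouse ELISA kit.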
For orientation: An ELISA detects its analyte on a solid surface through an enzyme-linked reagent.

The next experiment concerns Rattus norvegicus. Description: Antiinflammatory activity in LPS induced Sprague-Dawley rat model of asthma and COPD assessed as inhibition of neutrophilia at 10 mg/kg, po preincubated for 30 mins followed by LPS stimulation and measured after 6 hrs relative to control. In kind it is functional. To be noted: time 6.5 hrs. In short, it runs like this: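 Male Sprague Dawley rats, acclimatized one week and randomized by body weight, n = 6 per group. Compound given orally, suspended in 0.25% sodium carboxymethylcellulose, half an hour before LPS exposure. Bronchoalveolar lavage done 6 h after LPS. Total cell count and differential leukocyte count compared with control.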

T1 sequence (Q07343 whole entry): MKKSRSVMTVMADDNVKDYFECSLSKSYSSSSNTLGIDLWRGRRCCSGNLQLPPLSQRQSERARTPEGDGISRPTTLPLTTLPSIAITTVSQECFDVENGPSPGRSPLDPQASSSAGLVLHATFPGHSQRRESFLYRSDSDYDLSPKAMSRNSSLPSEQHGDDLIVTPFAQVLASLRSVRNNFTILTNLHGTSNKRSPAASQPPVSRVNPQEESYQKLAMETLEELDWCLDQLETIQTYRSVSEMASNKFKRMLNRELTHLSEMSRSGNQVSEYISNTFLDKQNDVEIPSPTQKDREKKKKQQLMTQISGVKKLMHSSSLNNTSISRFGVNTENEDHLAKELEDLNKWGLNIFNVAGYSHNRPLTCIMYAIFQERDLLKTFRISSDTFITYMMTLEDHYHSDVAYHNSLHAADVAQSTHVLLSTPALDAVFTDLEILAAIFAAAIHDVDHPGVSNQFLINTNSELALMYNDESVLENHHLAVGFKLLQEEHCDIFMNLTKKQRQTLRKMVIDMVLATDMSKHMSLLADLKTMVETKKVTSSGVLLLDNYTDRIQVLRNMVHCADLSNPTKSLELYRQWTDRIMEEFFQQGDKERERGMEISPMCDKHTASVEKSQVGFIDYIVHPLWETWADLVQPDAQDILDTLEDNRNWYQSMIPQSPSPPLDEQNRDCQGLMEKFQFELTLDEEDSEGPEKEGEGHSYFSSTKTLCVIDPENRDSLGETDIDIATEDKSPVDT
3',5'-cyclic-AMP phosphodiesterase 4D, sequence (Q08499 whole entry): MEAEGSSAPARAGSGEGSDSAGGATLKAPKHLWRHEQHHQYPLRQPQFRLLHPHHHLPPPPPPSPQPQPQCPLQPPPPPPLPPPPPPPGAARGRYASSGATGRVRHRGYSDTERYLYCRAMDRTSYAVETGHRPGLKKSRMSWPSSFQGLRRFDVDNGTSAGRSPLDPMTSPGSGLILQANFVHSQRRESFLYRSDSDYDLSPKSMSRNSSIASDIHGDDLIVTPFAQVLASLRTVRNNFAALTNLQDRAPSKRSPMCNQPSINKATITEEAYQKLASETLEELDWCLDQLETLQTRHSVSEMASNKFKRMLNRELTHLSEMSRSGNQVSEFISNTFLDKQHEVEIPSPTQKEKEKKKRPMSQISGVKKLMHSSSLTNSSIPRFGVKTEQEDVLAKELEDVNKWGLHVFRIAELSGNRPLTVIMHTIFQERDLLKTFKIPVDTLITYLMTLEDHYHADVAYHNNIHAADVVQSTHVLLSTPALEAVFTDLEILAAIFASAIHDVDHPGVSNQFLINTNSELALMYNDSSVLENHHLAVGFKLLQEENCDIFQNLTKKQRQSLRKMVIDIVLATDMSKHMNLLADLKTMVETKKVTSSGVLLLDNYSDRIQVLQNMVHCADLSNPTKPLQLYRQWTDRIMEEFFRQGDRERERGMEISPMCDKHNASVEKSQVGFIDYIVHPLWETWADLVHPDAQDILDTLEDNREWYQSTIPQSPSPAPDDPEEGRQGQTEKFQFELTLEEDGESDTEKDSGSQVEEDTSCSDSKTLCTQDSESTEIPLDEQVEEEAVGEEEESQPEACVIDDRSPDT

For orientation: IC50 means the concentration needed to halve the response being measured. In the case of `N#C/N=C1/SCCN1C(=O)c1coc(-c2ccccc2)n1`, the IC50 in experiment [1] turned out to be 142 µM; in experiment [2], 71.2 µM.
Consider `N#C/N=C1/SCCN1C(=O)c1coc(-c2c(F)cccc2F)n1`, for which the IC50 in experiment [3] came out at 98.7 µM; in experiment [1] it was 49.3 µM; in experiment [2] it was 16.3 µM. Also, in the experiment listed under Homo sapiens, the Ratio IC50 amounted to 6.06.
Turning to `N#C/N=C1/SCCN1Cc1ccc(-c2cccc(Cl)c2)o1`, the values for the IC50 in experiment [1] and in experiment [2] were 89.7 µM and 62.8 µM, respectively.
For the compound `Cc1ccc(-c2nc(C(=O)N3CCS/C3=N/C#N)co2)cc1`, the results for the IC50 in experiment [3], in experiment [1] and in experiment [2] were 66.9 µM, 35.2 µM and 9.2 µM, respectively. Further, in the experiment listed under Homo sapiens, the Ratio IC50 amounted to 7.27.
As to `N#C/N=C1/SCCN1Cc1ccc(-c2cccc(F)c2)o1`, the IC50 was determined as 89.5 µM in experiment [1] and 59.7 µM in experiment [2].
Consider `N#C/N=C1/SCCN1C(=O)c1coc(-c2ccc(Br)cc2)n1`, for which the IC50 in experiment [1] was 131 µM; in experiment [2] it was 46.7 µM.
As a reminder, the inhibition in vivo is how much of the control response was suppressed. Regarding `COc1ccc(-c2nc(C(=O)N3CCS/C3=N/C#N)co2)cc1`, the figures for the inhibition in vivo at 10 mg/kg in the experiment with Mus musculus and in the experiment on Rattus norvegicus were 52.6% and 42.1%, respectively. Also, the IC50 in experiment [3] is 15.7 µM; in experiment [1] it was 11.8 µM; in experiment [2], 1.4 µM. Moreover, the Ratio IC50 in the experiment listed under Homo sapiens amounted to 11.2.
In the case of `COc1ccc(C2CNC(=O)C2)cc1OC1CCCC1` (stereo not drawn) [ROLIPRAM], the inhibition in vivo at 10 mg/kg in the experiment on Mus musculus amounted to 45.3%; in the experiment with Rattus norvegicus, 36.8%.
For `N#C/N=C1/SCCN1C(=O)c1coc(-c2ccc(F)cc2)n1`, the IC50 in experiment [3] is 45.9 µM; in experiment [1], 22.1 µM; in experiment [2], 6.8 µM. The Ratio IC50 in the experiment filed under Homo sapiens is 6.75.
Take `N#C/N=C1/SCCN1C(=O)c1ccc(-c2ccccc2)o1`: the IC50 in experiment [1] is 170 µM; in experiment [2], 111 µM.
`N#C/N=C1/SCCN1C(=O)c1coc(-c2cccc(F)c2)n1`: the IC50 in experiment [1] was found to be 64.3 µM; in experiment [2], 27.6 µM.
As to `N#C/N=C1/SCCN1C(=O)c1ccc(-c2c(F)cccc2F)o1`, the IC50 in experiment [3] is 88.6 µM; in experiment [1], 60.1 µM; in experiment [2] it was 22.1 µM. Besides, the Ratio IC50 in the experiment filed under Homo sapiens worked out at 4.01.
The corresponding values for `N#C/N=C1/SCCN1Cc1ccc(-c2ccc(F)cc2)o1` are 111 µM, 45.8 µM, 18.9 µM and 5.85.
With `N#C/N=C1/SCCN1C(=O)c1ccc(-c2cccc(F)c2)o1`, the IC50 was determined as 72.6 µM in experiment [1] and 37.8 µM in experiment [2].
In the case of `N#C/N=C1/SCCN1C(=O)c1ccc(-c2cccc(Cl)c2)o1`, the results for the IC50 in experiment [3], in experiment [1] and in experiment [2] were 99.8 µM, 74.3 µM and 29.4 µM, respectively. In the experiment listed under Homo sapiens, the Ratio IC50 came to 3.39.
As for `N#C/N=C1/SCCN1C(=O)c1coc(-c2ccc(Cl)cc2)n1`, the figures for the IC50 in experiment [3], in experiment [1] and in experiment [2] were 26.8 µM, 27.2 µM and 3.6 µM, respectively. Besides, the Ratio IC50 in the experiment filed under Homo sapiens is 7.44.
Turning to `N#C/N=C1/SCCN1C(=O)c1ccc(-c2ccccc2Cl)o1`, the IC50 in experiment [1] was found to be 123 µM; in experiment [2], 62.8 µM.
Consider `N#C/N=C1/SCCN1Cc1ccc(-c2ccc(Br)cc2)o1`, for which the IC50 turned out to be 156 µM in experiment [1] and 52.7 µM in experiment [2].
On to `COc1ccc(-c2ccc(CN3CCS/C3=N/C#N)o2)cc1`, for which the inhibition in vivo at 10 mg/kg in the experiment on Mus musculus was 31.2%; in the experiment on Rattus norvegicus, 28.7%. In addition, the figures for the IC50 in experiment [3], in experiment [1] and in experiment [2] were 32.8 µM, 36.8 µM and 9.6 µM, respectively. Also, the Ratio IC50 in the experiment listed under Homo sapiens came out at 3.42.
For the compound `N#C/N=C1/SCCN1C(=O)c1coc(-c2cccc(Cl)c2)n1`, the results for the IC50 in experiment [3], in experiment [1] and in experiment [2] were 102 µM, 62.5 µM and 18.1 µM, respectively. The Ratio IC50 in the experiment filed under Homo sapiens is 5.66.
For the compound `N#C/N=C1/SCCN1C(=O)c1ccc(-c2ccccc2F)o1`, the values for the IC50 in experiment [1] and in experiment [2] were 110 µM and 62.4 µM, respectively.
For the compound `N#C/N=C1/SCCN1C(=O)c1ccc(-c2ccc(F)cc2)o1`, the IC50 was found to be 55.7 µM in experiment [3], 29.8 µM in experiment [1] and 11.3 µM in experiment [2]. Further, the Ratio IC50 in the experiment filed under Homo sapiens worked out at 4.93.
In the case of `N#C/N=C1/SCCN1C(=O)c1coc(-c2ccccc2F)n1`, the IC50 amounted to 92.8 µM in experiment [1] and 52.8 µM in experiment [2].
Turning to `N#C/N=C1/SCCN1C(=O)c1coc(-c2ccccc2Cl)n1`, the results for the IC50 in experiment [1] and in experiment [2] were 101 µM and 40.3 µM, respectively.
For the compound `N#C/N=C1/SCCN1Cc1ccc(-c2ccc(Cl)cc2)o1`, the IC50 was found to be 58.3 µM in experiment [3], 44.2 µM in experiment [1] and 15.7 µM in experiment [2]. Further, the Ratio IC50 in the experiment filed under Homo sapiens is 3.71.
Regarding `N#C/N=C1/SCCN1C(=O)c1ccc(-c2ccc(Cl)cc2)o1`, the IC50 in experiment [3] was determined as 26.4 µM; in experiment [1], 35.6 µM; in experiment [2], 6.6 µM. In addition, in the experiment filed under Homo sapiens, the Ratio IC50 was 4.
Consider `N#C/N=C1/SCCN1Cc1ccc(-c2ccccc2)o1`, for which the figures for the IC50 in experiment [1] and in experiment [2] were 199 µM and 162 µM, respectively.
`N#C/N=C1/SCCN1Cc1ccc(-c2ccccc2Cl)o1`: the IC50 is 149 µM in experiment [1] and 102 µM in experiment [2].
Turning to `N#C/N=C1/SCCN1Cc1ccc(-c2c(F)cccc2F)o1`, the IC50 in experiment [3] came out at 160 µM; in experiment [1] it was 82.3 µM; in experiment [2], 45.7 µM. In addition, in the experiment filed under Homo sapiens, the Ratio IC50 was 3.49.
The corresponding values for `Cc1ccc(-c2ccc(C(=O)N3CCS/C3=N/C#N)o2)cc1` are 54.3 µM, 41.3 µM, 12.5 µM and 4.34.
`COc1ccc(-c2ccc(C(=O)N3CCS/C3=N/C#N)o2)cc1`: the inhibition in vivo at 10 mg/kg was 40.5% in the experiment on Mus musculus and 33.8% with Rattus norvegicus. In addition, the values for the IC50 in experiment [3], in experiment [1] and in experiment [2] were 18.7 µM, 15.3 µM and 2.8 µM, respectively. For the same compound, the Ratio IC50 in the experiment listed under Homo sapiens is 6.68.
On to `Cc1ccc(-c2ccc(CN3CCS/C3=N/C#N)o2)cc1`, for which the figures for the IC50 in experiment [3], in experiment [1] and in experiment [2] were 121 µM, 53.9 µM and 20.1 µM, respectively. Also, the Ratio IC50 in the experiment listed under Homo sapiens was determined as 6.04.
For the compound `N#C/N=C1/SCCN1Cc1ccc(-c2ccccc2F)o1`, the IC50 in experiment [1] was found to be 121 µM; in experiment [2] it was 85.6 µM.
For `N#C/N=C1/SCCN1C(=O)c1ccc(-c2ccc(Br)cc2)o1`, in that order: 139 µM and 49.6 µM.
